In ChEMBL document CHEMBL1130122, “Synthesis, biological evaluation, and structure-activity relationships of 3-acylindole-2-carboxylic acids as inhibitors of the cytosolic phospholipase A2” (J Med Chem, 1997):

Key:
Bos taurus = species: Bos taurus; test: The cell lytic potency at a compound concentration of 33 uM in bovine platelets was determined; type: functional
Summary of the method: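 Turbidimetric lysis assay in bovine platelets. ETYA, then compound or DMSO solvent, then platelet suspension and CaCl2 at 37 °C. The suspension was diluted with PBS and absorbance read at 800 nm; lysis lowers absorbance. Platelets were stored at +4 °C and used within 36 h of isolation.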

[1] = molecular target: T1, Cytosolic phospholipase A2 (Bos taurus, UniProt A4IFJ5); test: Inhibitory activity against cPLA2 (cytosolic Phospholipase A2) by measuring the calcium ionophore A-23,187-induced arachidonic acid release from bovine platelets; type: functional
T1 sequence (A4IFJ5 whole entry): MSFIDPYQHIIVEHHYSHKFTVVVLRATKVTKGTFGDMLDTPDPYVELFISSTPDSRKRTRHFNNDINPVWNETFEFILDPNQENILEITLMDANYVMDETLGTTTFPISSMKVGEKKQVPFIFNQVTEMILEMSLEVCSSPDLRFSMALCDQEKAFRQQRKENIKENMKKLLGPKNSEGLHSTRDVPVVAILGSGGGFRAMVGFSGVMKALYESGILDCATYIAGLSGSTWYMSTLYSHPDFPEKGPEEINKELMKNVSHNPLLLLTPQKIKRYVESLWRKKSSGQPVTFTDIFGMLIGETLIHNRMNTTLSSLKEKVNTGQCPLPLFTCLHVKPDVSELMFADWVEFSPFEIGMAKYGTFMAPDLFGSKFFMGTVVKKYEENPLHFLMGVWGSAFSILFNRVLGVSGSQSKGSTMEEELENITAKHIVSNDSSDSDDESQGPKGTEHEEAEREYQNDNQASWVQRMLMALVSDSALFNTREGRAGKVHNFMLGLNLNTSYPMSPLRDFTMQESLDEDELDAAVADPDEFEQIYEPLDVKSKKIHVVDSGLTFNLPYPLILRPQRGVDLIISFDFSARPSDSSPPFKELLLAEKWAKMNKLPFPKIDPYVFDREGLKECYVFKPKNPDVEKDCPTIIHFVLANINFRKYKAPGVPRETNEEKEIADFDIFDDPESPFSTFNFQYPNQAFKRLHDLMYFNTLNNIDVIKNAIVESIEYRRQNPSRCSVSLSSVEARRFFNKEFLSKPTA
Summary of the method: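 Intact bovine platelets stimulated with calcium ionophore A23187 in the presence of ETYA, which blocks arachidonic acid metabolism. Compound or solvent control was added to ETYA, then platelet suspension and CaCl2 at 37 °C. Released arachidonic acid was measured by HPLC/UV. IC50 was read graphically as the mean of at least two independent experiments. Platelets were stored at +4 °C and used within 36 h of isolation.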

[2] = tested on: Cytosolic phospholipase A2 (Bos taurus); test: Inhibitory activity against cPLA2 (cytosolic Phospholipase A2) by measuring the calcium ionophore A-23,187-induced arachidonic acid release from bovine platelets at a compound conc of 33 uM
[3] = tested on: Cytosolic phospholipase A2 (Bos taurus); test: Inhibitory activity against cPLA2 (cytosolic Phospholipase A2) by measuring the calcium ionophore A-23,187-induced arachidonic acid release from bovine platelets; Not active at highest conc tested 33 uM

Compound | Lysis (Bos taurus) [%] | IC50 [1] [µM] | inhibition [2] [%] | IC50 [3]
CCCCCCCCCCOc1cccc(CCC(=O)c2c(C(=O)O)n(C)c3ccccc23)c1 | 14 | 11 |  | 
CCCCCCCC(=O)c1c(C(=O)O)n(C)c2ccccc12 | 0 | > 33 | 30 | 
CCCCCCCCCCOc1cccc(CC(=O)c2c(C(=O)O)n(C)c3ccccc23)c1 | 21 | 10 |  | 
CCCCCCCCCCCC(=O)c1c(C(=O)O)n(C)c2ccc(Cl)cc12 | 14 | 8 |  | 
CCCCCCCCCCCCOc1cccc(C(=O)c2c(C(=O)O)n(C)c3ccccc23)c1 | 26 | 7 |  | 
CCCCCCCCCCCC(=O)c1c(C(=O)O)n(CCCCCC(=O)O)c2ccccc12 | 0 | 8 |  | 
CCCCCCCCCCCC(=O)c1c(C(=O)O)n(CC(=O)O)c2ccccc12 | 0 | > 33 | 39 | 
CCCCCCCCCCCCCCCCCC(=O)c1c(C(=O)O)n(CCCCCCCCCCCC)c2ccccc12 | 0 |  |  | 
CCCCCCCCCCCC(=O)c1c(C(=O)O)n(C)c2ccc(F)cc12 | 0 | 11 |  | 
CCCCCCCCCCCCCCCCCC(=O)c1c(C(=O)O)n(CCCCCCC)c2ccccc12 | 16 | > 10 |  | 
CCCCCCCCCCCC(=O)c1c(C(=O)O)n(C)c2ccccc12 | 0 | 8 |  | 
CCCCCCCCCCCC(=O)c1c(C(=O)O)n(CCCCCCCCC(=O)O)c2ccccc12 | 0 | 1.6 |  | 
CCCCCCCCCC(=O)c1c(C(=O)O)n(C)c2ccccc12 | 0 | 18 |  | 
CCCCCCCCCCCC(=O)c1c(C(=O)O)n(CCCCCCCCCCC(=O)O)c2ccccc12 | 0 | 1.4 |  | 
CCCCCCCCCCCCCCCCCC(=O)c1c(C(=O)O)[nH]c2ccccc12 | 0 |  |  | Not Active
CCCCCCCCCCCC(=O)c1c(C(=O)O)n(CCCCCCC(=O)O)c2ccccc12 | 0 | 3 |  | 
CCCCCCCCCCCCCCCCCCc1c(C(=O)O)n(C)c2ccccc12 | 0 |  |  | Not Active
CCCCCCCCCCCCCCCCCC(=O)c1c(C(=O)O)n(CCCCCCCC)c2ccccc12 | 0 |  |  | 
CCCCCCCCCCCC(=O)c1c(C(=O)O)n(CCOc2ccc(CC(=O)O)cc2)c2ccccc12 | 0 |  |  | 
CCCCCCCCCCOc1ccc(CCC(=O)c2c(C(=O)O)n(C)c3ccccc23)cc1 | 0 | 10 |  | 
CCCCCCCCCCCC(=O)c1c(C(=O)O)n(C)c2ccc(OC)cc12 | 0 | 8 |  | 
CCCCCCCCCCCCOc1ccccc1C(=O)c1c(C(=O)O)n(C)c2ccccc12 | 60 |  |  | 
CCCCCCCCCCCCCCCCCC(=O)c1c(CCC(=O)O)n(C)c2ccccc12 | 0 |  |  | Not Active
CCCCCCCCCCOc1ccccc1CCC(=O)c1c(C(=O)O)n(C)c2ccccc12 | 34 | 34 |  | 
CCCCCCCCCCCC(=O)c1c(C(=O)O)n(Cc2cccc(/C=C/C(=O)O)c2)c2ccccc12 | 0 | 5.3 |  | 

Compound | Lysis (Bos taurus) [%] | IC50 [1] [µM] | inhibition [2] [%] | IC50 [3]
CCCCCCCCCCCC(=O)c1c(C(=O)O)n(C)c2cccc(Cl)c12 | 50 | 9 |  | 
CCCCCCCCCCCCCCCCCC(=O)c1c(C(=O)OCC)n(C)c2ccccc12 | 0 |  |  | Not Active
CCCCCCCCCCCCCC(=O)c1c(C(=O)O)n(C)c2ccccc12 | 0 | 8 |  | 
CCCCCCCCCCCC(=O)c1c(C(=O)O)n(C)c2cc(Cl)ccc12 | 26 | 9 |  | 
CCCCCCCCCCCCCCCCCC(=O)c1c(C(=O)O)n(CCCCCC)c2ccccc12 | 27 | 9 |  | 
CCCCCCCCCCCCCCCCCC(=O)c1c(CC(=O)O)n(C)c2ccccc12 | 0 | > 33 |  | 
CCCCCCCCCCCCCCCCCC(=O)c1c(C(=O)O)n(C)c2ccccc12 | 0 | 8 |  | 
CCCCCCCCCCCCCCCCCC(=O)c1c(CC(=O)O)[nH]c2ccccc12 | 0 |  |  | Not Active
CCCCCCCCCCCC(=O)c1c(C(=O)O)n(Cc2cccc(CCC(=O)O)c2)c2ccccc12 | 0 | 4.3 |  | 
CCCCCCCCCCOc1ccccc1CC(=O)c1c(C(=O)O)n(C)c2ccccc12 | 37 | 7 |  | 
CCCCCCCCCCCCOc1ccc(C(=O)c2c(C(=O)O)n(C)c3ccccc23)cc1 | 19 | 7 |  | 
CCCCCCCCCCCC(=O)c1c(C(=O)O)n(C)c2ccc(O)cc12 | 0 | 10 |  | 
CCCCCCCCCCCCCCCCNC(=O)C1CCCN1 (configuration not stated) | 0 | 13 |  | 
CCCCCCCCCCCC(=O)c1c(C(=O)O)n(Cc2ccc(/C=C/C(=O)O)cc2)c2ccccc12 | 0 | 4.1 |  | 
CCCCCCCCCCCC(=O)c1c(C)c(C)n(C)c1C(=O)O | 0 | 11 |  | 
CCCCCCCCCCCC(=O)c1c(C(=O)O)n(C)c2ccc([N+](=O)[O-])cc12 | 10 | 10 |  | 
CCCCCCCCCCCC(=O)c1c(C(=O)O)n(CCCCCCCC(=O)O)c2ccccc12 | 0 | 1.6 |  | 
CCCCCCCCCCCC(=O)c1c(C(=O)O)n(CCOc2cccc(C(=O)O)c2)c2ccccc12 | 0 | 1.9 |  | 
CCCCCCCCCCOc1ccc(CC(=O)c2c(C(=O)O)n(C)c3ccccc23)cc1 | 38 | 7 |  | 
CCCCCCCCCCCC(=O)c1c(C(=O)O)n(CCOc2cccc(CC(=O)O)c2)c2ccccc12 | 0 |  |  | 
CCCCCCCCCCCC(=O)c1c(C(=O)O)n(CCOc2ccc(C(=O)O)cc2)c2ccccc12 | 0 | 0.5 |  | 
CCCCCCCCCCCC(=O)c1c(C(=O)O)n(Cc2ccc(CCC(=O)O)cc2)c2ccccc12 | 0 | 4 |  | 
CCCCC/C=C\C/C=C\C/C=C\C/C=C\CCCC(=O)C(F)(F)F [ARACHIDONYL TRIFLUOROMETHYLKETONE] | 31 | 11 |  | 
CCCCCCCCCCCCCCCCCC(=O)c1c(CCC(=O)O)[nH]c2ccccc12 | 0 |  |  | Not Active
CCCCCCCCCCCCCCCCCC(=O)c1c(C(=O)O)n(CCCCCCCC(=O)O)c2ccccc12 | 69 | 1.4 |  | 
